This is an account of results in PMC4876925 (Nano research, 2016).

The target in data set [1] is recombinant human His-tagged CD13 (Homo sapiens, UniProt P15144). The experiment in a line: CD13 enzymatic activity assay. Type of data set: biochemical.
Another data set concerns the target αvβ3 (Homo sapiens, UniProt P05106+P06756). The experiment in a line: Integrin competitive binding assay with CisoDGRC-peroxidase.
For data set [2] the following is noted: cited from earlier work.
The next data set relates to WEHI-164 fibrosarcoma. In words: Anti-tumor activity in the WEHI-164 fibrosarcoma model. Type of data set: in vivo, BALB/c female mice. The following applies: dose-escalation, i.v. Summed up:
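Female BALB/c mice, 6–7 weeks old, received 1.5 × 10^6 WEHI-164 cells s.c. in the left flank. On day 5, mice got single i.v. doses of TNF-loaded gold nanoparticles (1–4 or 9–16 bioactive TNF molecules/nanoparticle) in 0.9% NaCl with 100 µg/mL HSA. Tumors were measured with calipers and volumes from day 5 to day 9 were normalized to day 5. Data are mean ± SE from 1–7 independent experiments, 6 mice each.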

Residues, ends and D or L forms follow the SMILES beside them.

Consider `N=C(N)NCCC[C@@H]1NC(=O)CNC(=O)[C@H](CC(N)=O)NC(=O)CNC(=O)[C@H](CS)NC(=O)CNC1=O` [N1, c(CGNGRG)] (cyclo(CGNGRG)), for which the “CD13 inhibition efficiency relative to NGR-2C(Y)” value in data set [1] (enzyme inhibition, 30 min at 37 °C) is given as 5–6 fold. Besides, the “Binding efficiency to CD13 relative to CNGRC (NGR-2C) and c(CNGRGG) (N3)” value in data set [1] (recombinant soluble CD13, enzyme binding and inhibition experiments) is reported as 6–10 fold. For the same molecule, at αvβ3, the response was half-maximal at 10 µM (EC50).
Regarding CNGRC (disulfide) [NGR-2C], the “Half-life of asparagine (deamidation)” value in data set [2] is 3 to 4 h.
With CNGRCG-TNF (disulfide) [NGR-TNF], the “Shape of dose-response curve (tumor growth day 5 to day 9)” value in the data set on WEHI-164 fibrosarcoma is reported as “U-shaped dose-response curve”.

Broadly, the EC50 is the concentration needed to bring the measured effect to its halfway point.
